Reference: ChEMBL document CHEMBL1126658, “Thyroid hormone uptake by hepatocytes: structure-activity relationships of phenylanthranilic acids with inhibitory activity” (J Med Chem, 1993)

System: H4
Assay: Compound is evaluated for the inhibition of [125I]T3 uptake by H4 rat hepatoma cells at 0.1 mM
Format: functional
In short: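 H4 rat hepatoma cells grown in DMEM/10% FCS at 37 °C, plated to confluence (2 × 10^6 cells/well), then held overnight in serum-free DMEM. Fresh medium with 10^-11 M [125I]T3 plus test substance (final 0.1 mM from DMSO/ethanol stock; solvent-matched controls), 2 min at 37 °C. Five PBS pH 7.4 washes, 0.1 M NaOH lysis, cell-associated radioactivity counted. Nondisplaceable uptake taken with 10^-5 M unlabeled T3. Percent inhibition vs control, ≥5 replicates.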

Row | Compound | inhibition at 100 µM [%]
1 | O=C(O)c1ccccc1Nc1cc(Cl)ccc1Cl | 43.2
2 | O=C(O)c1ccccc1Nc1cc(Cl)cc(Cl)c1 | 60.6
3 | O=C(O)c1ccccc1Nc1ccccc1 [FENAMIC ACID] | 28
4 | O=C(O)c1ccccc1Nc1cccc(C(F)(F)F)c1 [FLUFENAMIC ACID] | 64.4
5 | O=C(O)c1ccccc1Nc1cccc(O)c1 | 6.6
6 | Cc1cccc(Nc2ccccc2C(=O)O)c1C [MEFENAMIC ACID] | 60.9
7 | COc1ccc(Nc2ccccc2C(=O)O)cc1C(F)(F)F | 54
8 | O=C(O)c1ccccc1Nc1cccc(Cl)c1 | 51.4
9 | O=C(O)c1ccccc1Nc1cccc(OC(F)(F)C(F)F)c1 | 57
10 | O=C(O)Cc1ccccc1Nc1c(Cl)cccc1Cl [DICLOFENAC] | 38
11 | Cc1cccc(Nc2ccccc2C(=O)O)c1 | 30
12 | Cc1cccc(C)c1Nc1ccccc1C(=O)O | 48
13 | O=C(O)c1ccccc1Nc1cccc(Cl)c1Cl [CLOFENAMIC ACID] | 56.6
14 | O=C(O)c1ccccc1Nc1ccccc1Cl | 44.6
15 | O=C(O)c1ccccc1Nc1cccc(Br)c1 | 48.1
16 | O=C(O)c1ccccc1Nc1ccc(Cl)c(C(F)(F)F)c1 | 51
17 | O=C(O)c1ccccc1Nc1ccc(Cl)c(Cl)c1 | 55.6
18 | O=C(O)c1ccccc1Nc1cc(Br)cc(Br)c1 | 39.1
19 | Cc1ccc(Cl)c(Nc2ccccc2C(=O)O)c1Cl [MECLOFENAMIC ACID] | 74.2
20 | O=C(O)c1ccccc1Nc1cc(C(F)(F)F)cc(C(F)(F)F)c1 | 39.5
21 | N#Cc1cccc(Nc2ccccc2C(=O)O)c1 | 11.6
22 | Cc1cccc(Nc2ccccc2)c1C | 35.4
23 | O=C(O)c1ccccc1Nc1cccc(I)c1 | 40
24 | O=C(O)c1ccccc1Nc1c(Cl)cccc1Cl | 54.6
